Laboratory results: article PMC7048620 (Nature microbiology, 2020)
Where two headings read alike, the source gives them in different places. Each block holds one molecule with its values, some of them ahead of it.

How the values were obtained:
FtsZ-FtsA co-filaments [1] = target: T1, FtsZ-FtsA co-filaments (Escherichia coli, UniProt P0A9A6+P0ABH0); test: FRAP on supported lipid membranes; details: mean±SD
T1 sequence (P0ABH0 1-420): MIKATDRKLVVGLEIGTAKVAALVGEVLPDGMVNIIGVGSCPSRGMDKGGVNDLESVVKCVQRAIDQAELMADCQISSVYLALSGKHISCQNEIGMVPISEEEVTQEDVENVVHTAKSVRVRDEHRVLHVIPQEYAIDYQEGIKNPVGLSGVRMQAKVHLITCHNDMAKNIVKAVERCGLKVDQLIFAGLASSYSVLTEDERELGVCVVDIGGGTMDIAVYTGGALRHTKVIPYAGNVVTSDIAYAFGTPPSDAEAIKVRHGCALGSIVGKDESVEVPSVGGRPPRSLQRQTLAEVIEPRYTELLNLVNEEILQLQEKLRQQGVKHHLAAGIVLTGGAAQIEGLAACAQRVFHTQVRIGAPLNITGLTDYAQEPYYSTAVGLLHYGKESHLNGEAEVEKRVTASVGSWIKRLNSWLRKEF
T1 sequence (P0A9A6 1-383 partner): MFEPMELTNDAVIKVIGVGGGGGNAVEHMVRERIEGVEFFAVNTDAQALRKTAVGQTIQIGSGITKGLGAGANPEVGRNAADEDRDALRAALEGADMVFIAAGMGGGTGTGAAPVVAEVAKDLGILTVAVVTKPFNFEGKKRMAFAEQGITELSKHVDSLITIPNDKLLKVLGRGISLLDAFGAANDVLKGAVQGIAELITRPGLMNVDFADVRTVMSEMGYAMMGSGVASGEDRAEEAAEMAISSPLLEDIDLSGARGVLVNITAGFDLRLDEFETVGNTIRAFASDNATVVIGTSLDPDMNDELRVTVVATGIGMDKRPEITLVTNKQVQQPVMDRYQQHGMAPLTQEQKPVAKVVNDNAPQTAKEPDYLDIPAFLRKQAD
Summary of the method: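 Treadmilling patterns were formed on supported lipid membranes with 0.2 mol-% tris-Ni-NTA or 1 mol-% mono-Ni-NTA, using FtsA (0.45-0.6 μM) and FtsZ (1.5-1.8 μM) in 50 mM Tris-HCl pH 7.4, 150 mM KCl, 5 mM MgCl2 with 4 mM ATP/4 mM GTP. His-tagged FtsN cytoplasmic peptide went onto tris-Ni-NTA membranes. A ~15 μm x 15 μm area was bleached and imaged at 2 s/frame; a mono-exponential fit gave the half-time.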

FtsZ-FtsA co-filaments [2] = target: T1, FtsZ-FtsA co-filaments; test: Single molecule diffusion and confinement time analysis on supported bilayers; details: Cy5-labelled single molecules in presence of Alexa488-FtsZ pattern, Gaussian fit
Summary of the method: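 FtsA (0.45-0.6 μM) and FtsZ (1.5-1.8 μM) with 4 mM ATP/GTP formed steady-state patterns on supported membranes. Unlabelled His-tagged FtsN cytoplasmic peptide (1 μM) was added from solution with 10-20 pM Cy5-labelled peptide (wild-type or variant). TIRF tracking ran at 10 Hz. Diffusion-coefficient density distributions were fitted with a Gaussian (FtsZ, FtsA) or a double Gaussian (FtsN).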

[3] = Sedimentation velocity analytical ultracentrifugation; assay type: physicochemical, Escherichia coli
Summary of the method: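 Full-length FtsN was loaded at 9-20 μM and read by Rayleigh interference and 280 nm absorbance. Alexa488-FtsA was loaded at 4 μM and read at 495 nm. c(s) distributions came from least-squares boundary modelling.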

[4] = target: FtsZ-FtsA co-filaments on supported lipid membranes (E. coli) (UniProt P0A9A6); test: single-molecule tracking by TIRF microscopy on supported lipid bilayers
[5] = target: FtsZ-FtsA co-filaments on supported lipid membranes (E. coli) (UniProt P0A9A6); test: TIRF microscopy of purified proteins on supported lipid bilayers
FtsA [6] = target: T2, FtsA (Escherichia coli, UniProt P0ABH0); assay type: binding; details: MST
T2 sequence (P0ABH0 1-420): T1 sequence (P0ABH0 1-420)

FtsA [7] = target: T3, FtsA (E. coli, UniProt P0ABH0 1-420); test: MST
T3 sequence: T1 sequence (P0ABH0 1-420)

FtsA [8] = target: T3, FtsA; test: MST; remark: listed apart in the source
[9] = target: the molecule itself; test: single-molecule tracking by TIRF microscopy on supported lipid bilayers
FtsA [10] = target: T3, FtsA; test: TIRF microscopy of purified proteins on supported lipid bilayers

half-time of fluorescence recovery Ƭ0.5, + FtsA/Z (FtsZ-FtsA co-filaments [1]; after FtsA and FtsZ added): 17.7 ± 0.2 s | half-time of fluorescence recovery Ƭ0.5, alone (FtsZ-FtsA co-filaments [1]; without FtsA and FtsZ): 12.8 ± 3.4 s
Molecule: CCCCCCCC/C=C\CCCCCCCC(=O)OC[C@H](COP(=O)(O)OCCNS(=O)(=O)c1ccc(-c2c3ccc(=[N+](CC)CC)cc-3oc3cc(N(CC)CC)ccc23)c(S(=O)(=O)[O-])c1)OC(=O)CCCCCCC/C=C\CCCCCCCC [rhodamine-PE, 1,2-dioleoyl-sn-glycero-3-phosphoethanolamine-N-(lissaminerhodamine B sulfonyl)]

diffusion coefficient (Dcoef) of single trajectories (FtsZ-FtsA co-filaments [2]): 0.0016 ± 0.0003 μm^2/s
Molecule: FtsA: E. coli FtsA (UP P0ABH0), membrane anchor of FtsZ, purified
sedimentation coefficient, main peak ([3]; AlexaFluor488-FtsA in the absence of FtsN, n=2): ~ 2 S

confinement time [4]: 0.41 s | frequency of confinement events relative to FtsN (cyto-DDEE)His [4]: 3 fold | colocalization efficiency with FtsZ (Pearson correlation coefficient) [5]: 0.62
Molecule: FtsN_(cyto)His, cytoplasmic peptide of FtsN

diffusion coefficient (Dcoef) of single trajectories (FtsZ-FtsA co-filaments [2]): below 1x10^-4 μm^2/s
Molecule: FtsZ: E. coli tubulin-related GTPase FtsZ (UP P0A9A6), purified, fluorescently labelled

interaction with FtsA at high salt (FtsA [6]; 300 mM KCl): significantly weaker | interaction with FtsA in solution (FtsA [6]; Alexa647-FtsA titrated with peptide or protein, n=3): Binding was observed | Kd (FtsA [7]): 734 ± 23 nM | Kd (FtsA [8]): 250 ± 51 nM
B1: Full-length FtsN (His6) (natural protein)
chain: MAQRDYVRRSQPAPSRRKKSTSRKKQRNLPAVSPAMVAIAAAVLVTFIGGLYFITHHKKEESETLQSQKVTGNGLPPKPEERWRYIKELESRQPGVRAPTEPSAGGEVKTPEQLTPEQRQLLEQMQADMRQQPTQLVEVPWNEQTPEQRQQTLQRQRQAQQLAEQQRLAQQSRTTEQSWQQQTRTSQAAPVQAQPRQSKPASSQQPYQDLLQTPAHTTAQSKPQQAAPVARAADAPKPTAEKKDERRWMVQCGSFRGAEQAETVRAQLAFEGFDSKITTNNGWNRVVIGPVKGKENADSTLNRLKMAGHTNCIRLAAGG
sedimentation coefficient, second main peak ([3]; 16 μM in 3.72 mM DDM, Raleigh interference, n=3, compatible with dimers): 5.2 ± 0.1 S | sedimentation coefficient, first main peak ([3]; 16 μM in 3.72 mM DDM, Raleigh interference, n=3, compatible with monomers): 4.1 ± 0.1 S

binding result (FtsA [10]): binds
B2: FtsZ (natural protein)
chain: T1 sequence (P0A9A6 1-383 partner)
binding result [9]: binds
